Results published in ChEMBL document CHEMBL2413066, “Molecular docking guided structure based design of symmetrical N,N'-disubstituted urea/thiourea as HIV-1 gp120-CD4 binding inhibitors” (Bioorg Med Chem, 2013).

Key:
[1] = Inhibition of HIV-1 gp120-CD4 (unknown origin) interaction; parameters: species or system Human immunodeficiency virus 1
Outline: (§1)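 Capture ELISA for gp120–CD4 binding. Compounds diluted in diluent buffer over 0.1–1000 ng/ml and added with positive reference CD4 (1000 ng/ml). The CD4 standard ran in twofold dilutions from 1000 to 0.5 ng/ml. Incubation 1 h at room temperature, three washes, then conjugate at 1:100 for 1 h. TMB for 10 min, reaction stopped, absorbance read at 450 nm; IC50 derived.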

[2] = Inhibition of HIV1 gp120-CD4 (unknown origin) interaction after 1 hr by ELISA; parameters: species or system Human immunodeficiency virus 1; outline: as §1

Compound	pIC50 [1]	IC50 [2]
Cc1ccc(C(=O)N2CCN(S(=O)(=O)c3c[nH]c4ncccc34)[C@@H](C)C2)s1	5.638	–
COc1cc[nH]c2ncc(C(=O)C(=O)N3CCN(C(=O)c4ccccc4)C[C@@H]3C)c1-2	8.097	–
COc1ncc(OC)c2c(C(=O)C(=O)N3CCN(C(=O)c4ccccc4)CC3)c[nH]c12	7.588	–
O=C(c1ccccc1)N1CCN(S(=O)(=O)c2c[nH]c3ncccc23)CC1	4.657	–
S=C(Nc1ccc(Cc2nc3ccccc3[nH]2)cc1)Nc1ccc(Cc2nc3ccccc3[nH]2)cc1	–	149 nM
O=C(C(=O)N1CCN(C(=O)c2ccccc2)CC1)c1c[nH]c2ncccc12	6.284	–
O=C(Nc1ccc(Cc2nc3ccccc3[nH]2)cc1)Nc1ccc(Cc2nc3ccccc3[nH]2)cc1	–	197 nM
C[C@H]1CN(C(=O)c2cc3ccccc3o2)CCN1S(=O)(=O)c1c[nH]c2ncccc12	5.523	–
C[C@H]1CN(C(=O)c2ccccc2)CCN1C(=O)C(=O)c1c[nH]c2ncccc12	7.523	–
Cc1csc(C(=O)N2CCN(S(=O)(=O)c3c[nH]c4ncccc34)[C@@H](C)C2)c1	5.721	–
O=C(NCc1nc2ccccc2[nH]1)NCc1nc2ccccc2[nH]1	–	247 nM
C[C@H]1CN(C(=O)c2ccccc2)CCN1S(=O)(=O)c1c[nH]c2c(-n3nccn3)ncc(F)c12	6.208	–
S=C(Nc1ccc(-c2nc3ccccc3[nH]2)cc1)Nc1ccc(-c2nc3ccccc3[nH]2)cc1	–	126 nM
C[C@H]1CN(C(=O)c2ccn(C)n2)CCN1S(=O)(=O)c1c[nH]c2ncccc12	5.62	–
C[C@H]1CN(C(=O)c2csc(N)n2)CCN1S(=O)(=O)c1c[nH]c2ncccc12	6.284	–
S=C(NCc1nc2ccccc2[nH]1)NCc1nc2ccccc2[nH]1	–	13 nM
COc1ncc(OC)c2c(C(=O)C(=O)N3CCN(C(=O)c4ccccc4)C[C@@H]3C)c[nH]c12	8.301	–
O=C(Nc1ccc(-c2nc3ccccc3[nH]2)cc1)Nc1ccc(-c2nc3ccccc3[nH]2)cc1	–	188 nM
C[C@H]1CN(C(=O)c2cnccn2)CCN1S(=O)(=O)c1c[nH]c2ncccc12	5.041	–
C[C@H]1CN(C(=O)c2csc(Br)n2)CCN1S(=O)(=O)c1c[nH]c2ncccc12	6.377	–
C[C@H]1CN(C(=O)c2ccccc2)CCN1S(=O)(=O)c1c[nH]c2c(F)c(F)c(F)c(F)c12	5.328	–

Now from value to molecule:

pIC50 [1]	IC50 [2]	Compound
6.066	–	C[C@H]1CN(C(=O)c2ccccc2)CCN1S(=O)(=O)c1c[nH]c2ncccc12
7.444	–	C[C@H]1CN(C(=O)c2ccccc2)CCN1S(=O)(=O)c1c[nH]c2c(-n3ccnc3)ncc(F)c12
6.367	–	C[C@H]1CN(C(=O)c2ccccc2)CCN1S(=O)(=O)c1c[nH]c2ccccc12
6.301	–	C[C@H]1CN(C(=O)c2ccccc2)CCN1S(=O)(=O)c1c[nH]c2c(-n3cncn3)ccc(F)c12
4.796	–	CC[C@H]1CN(C(=O)c2ccccc2)CCN1S(=O)(=O)c1c[nH]c2ncccc12
4.886	–	C[C@@H]1CN(S(=O)(=O)c2c[nH]c3ncccc23)CCN1C(=O)c1ccccc1
6.699	–	C[C@@H]1CN(C(=O)c2ccccc2)CCN1S(=O)(=O)c1c[nH]c2c(-n3nccn3)ccc(F)c12
6.699	–	C[C@H]1CN(C(=O)c2ccccc2)CCN1S(=O)(=O)c1c[nH]c2cccc(F)c12
6.824	–	C[C@H]1CN(C(=O)c2ccccc2)CCN1S(=O)(=O)c1c[nH]c2c(-n3cncn3)nccc12
5.481	–	C[C@H]1CN(C(=O)c2ccccn2)CCN1S(=O)(=O)c1c[nH]c2ncccc12
5.372	–	COc1cccc2[nH]cc(S(=O)(=O)N3CCN(C(=O)c4ccccc4)C[C@@H]3C)c12
6.432	–	C[C@H]1CN(C(=O)c2ccccc2)CCN1S(=O)(=O)c1c[nH]c2c(F)ccc(F)c12
6.824	–	C[C@H]1CN(C(=O)c2ccccc2)CCN1S(=O)(=O)c1c[nH]c2c(-n3ccnn3)ccc(F)c12
7.097	–	C[C@H]1CN(C(=O)c2ccccc2)CCN1S(=O)(=O)c1c[nH]c2c(-n3ccnc3)nccc12
5.444	–	C[C@H]1CN(C(=O)c2ccccc2)CCN1S(=O)(=O)c1c[nH]c2ccc(F)cc12
